# The source made the active and inactive calls. No cut-off for these calls is given here.
# Experiments:
# [1] = Growth inhibition of human NCI60 cells; format: functional
# [2] = biological target: RAF proto-oncogene serine/threonine-protein kinase (Homo sapiens) (UniProt P04049); assay: Inhibition of c-Raf at 10 uM
# [3] = biological target: Cyclin-dependent kinase 2 (Homo sapiens) (UniProt P24941); assay: Inhibition of CDK2 at 10 uM
# DU-145 [4] = assay: Induction of apoptosis in human DU145 cells assessed as viable cells at 20 uM after 24 hrs by annexinV-propidium iodide staining-based flow cytometric analysis (reference value: 89%); format: functional; conditions: DU-145, 24 h, read-out: Activity
# [5] = biological target: Aurora kinase A (Homo sapiens) (UniProt O14965); assay: Inhibition of aurora A kinase at 10 uM
# U-937 [6] = assay: Induction of apoptosis in human U937 cells assessed as late apoptotic cells at 10 uM after 3 hrs by annexinV-propidium iodide staining-based flow cytometric analysis (reference value: 8.6%); format: functional
# U-937 [7] = assay: Cell cycle arrest in human U937 cells assessed as accumulation at S-phase at 10 uM after 24 hrs by propidium iodide staining-based flow cytometric analysis; format: functional
# Summary of the method: (§1)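 Cells cultured in RPMI 1640 with 10% FBS and treated 24 h at the indicated concentrations. Stained with propidium iodide for 4 h at 4 °C in the dark. Flow cytometry gave the percentage of cells in G₀/G₁, S, G₂/M and sub-G₁ phases.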
# U-937 [8] = assay: Induction of apoptosis in human U937 cells assessed as viable cells at 10 uM after 3 hrs by annexinV-propidium iodide staining-based flow cytometric analysis (reference value: 86.3%); format: functional; conditions: U-937, 3 h, read-out: Activity
# [9] = Inhibition of MSK2 at 10 uM
# U-937 [10] = assay: Induction of apoptosis in human U937 cells assessed as late apoptotic cells at 10 uM after 18 hrs by annexinV-propidium iodide staining-based flow cytometric analysis (reference value: 7.8%); format: functional
# [11] = biological target: Interleukin-1 receptor-associated kinase 4 (Homo sapiens) (UniProt Q9NWZ3); assay: Inhibition of IRAK4 at 10 uM
# Interleukin-1 receptor-associated kinase 4 (Homo sapiens), sequence (Q9NWZ3 whole entry): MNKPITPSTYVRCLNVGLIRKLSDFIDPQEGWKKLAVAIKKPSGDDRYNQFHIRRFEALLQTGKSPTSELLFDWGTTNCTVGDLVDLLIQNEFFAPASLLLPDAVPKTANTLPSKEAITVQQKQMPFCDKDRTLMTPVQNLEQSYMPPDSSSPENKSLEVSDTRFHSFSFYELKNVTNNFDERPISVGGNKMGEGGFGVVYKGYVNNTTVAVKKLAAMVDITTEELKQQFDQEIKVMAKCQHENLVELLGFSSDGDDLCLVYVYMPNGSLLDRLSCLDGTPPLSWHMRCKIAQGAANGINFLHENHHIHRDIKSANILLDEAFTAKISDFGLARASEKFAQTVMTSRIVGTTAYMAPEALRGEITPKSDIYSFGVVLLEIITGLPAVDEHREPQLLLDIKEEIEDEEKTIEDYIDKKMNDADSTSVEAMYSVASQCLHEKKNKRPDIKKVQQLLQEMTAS
# [12] = biological target: RAC-alpha serine/threonine-protein kinase (Homo sapiens) (UniProt P31749); assay: Inhibition of AKT1 at 10 uM
# RAC-alpha serine/threonine-protein kinase (Homo sapiens), sequence (P31749 whole entry): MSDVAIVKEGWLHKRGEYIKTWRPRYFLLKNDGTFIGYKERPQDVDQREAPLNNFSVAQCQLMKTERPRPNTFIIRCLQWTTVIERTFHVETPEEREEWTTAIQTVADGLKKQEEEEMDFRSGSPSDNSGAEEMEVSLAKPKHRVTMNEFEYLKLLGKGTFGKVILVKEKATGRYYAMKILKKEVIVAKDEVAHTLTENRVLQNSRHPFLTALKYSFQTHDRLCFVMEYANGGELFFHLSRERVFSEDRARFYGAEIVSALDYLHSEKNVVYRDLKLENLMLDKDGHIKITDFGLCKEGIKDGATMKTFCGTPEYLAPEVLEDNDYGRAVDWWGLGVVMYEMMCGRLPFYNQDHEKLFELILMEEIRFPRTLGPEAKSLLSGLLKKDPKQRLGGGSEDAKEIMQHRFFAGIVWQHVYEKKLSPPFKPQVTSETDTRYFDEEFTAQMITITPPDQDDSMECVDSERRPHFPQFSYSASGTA
# U-937 [13] = assay: Induction of apoptosis in human U937 cells assessed as necrotic cells at 3 uM after 3 hrs by annexinV-propidium iodide staining-based flow cytometric analysis (reference value: 2.3%); format: functional
# [14] = biological target: Rho-associated protein kinase 2 (Homo sapiens) (UniProt O75116); assay: Inhibition of ROCK2 at 10 uM
# Rho-associated protein kinase 2 (Homo sapiens), sequence (O75116 whole entry, looked up): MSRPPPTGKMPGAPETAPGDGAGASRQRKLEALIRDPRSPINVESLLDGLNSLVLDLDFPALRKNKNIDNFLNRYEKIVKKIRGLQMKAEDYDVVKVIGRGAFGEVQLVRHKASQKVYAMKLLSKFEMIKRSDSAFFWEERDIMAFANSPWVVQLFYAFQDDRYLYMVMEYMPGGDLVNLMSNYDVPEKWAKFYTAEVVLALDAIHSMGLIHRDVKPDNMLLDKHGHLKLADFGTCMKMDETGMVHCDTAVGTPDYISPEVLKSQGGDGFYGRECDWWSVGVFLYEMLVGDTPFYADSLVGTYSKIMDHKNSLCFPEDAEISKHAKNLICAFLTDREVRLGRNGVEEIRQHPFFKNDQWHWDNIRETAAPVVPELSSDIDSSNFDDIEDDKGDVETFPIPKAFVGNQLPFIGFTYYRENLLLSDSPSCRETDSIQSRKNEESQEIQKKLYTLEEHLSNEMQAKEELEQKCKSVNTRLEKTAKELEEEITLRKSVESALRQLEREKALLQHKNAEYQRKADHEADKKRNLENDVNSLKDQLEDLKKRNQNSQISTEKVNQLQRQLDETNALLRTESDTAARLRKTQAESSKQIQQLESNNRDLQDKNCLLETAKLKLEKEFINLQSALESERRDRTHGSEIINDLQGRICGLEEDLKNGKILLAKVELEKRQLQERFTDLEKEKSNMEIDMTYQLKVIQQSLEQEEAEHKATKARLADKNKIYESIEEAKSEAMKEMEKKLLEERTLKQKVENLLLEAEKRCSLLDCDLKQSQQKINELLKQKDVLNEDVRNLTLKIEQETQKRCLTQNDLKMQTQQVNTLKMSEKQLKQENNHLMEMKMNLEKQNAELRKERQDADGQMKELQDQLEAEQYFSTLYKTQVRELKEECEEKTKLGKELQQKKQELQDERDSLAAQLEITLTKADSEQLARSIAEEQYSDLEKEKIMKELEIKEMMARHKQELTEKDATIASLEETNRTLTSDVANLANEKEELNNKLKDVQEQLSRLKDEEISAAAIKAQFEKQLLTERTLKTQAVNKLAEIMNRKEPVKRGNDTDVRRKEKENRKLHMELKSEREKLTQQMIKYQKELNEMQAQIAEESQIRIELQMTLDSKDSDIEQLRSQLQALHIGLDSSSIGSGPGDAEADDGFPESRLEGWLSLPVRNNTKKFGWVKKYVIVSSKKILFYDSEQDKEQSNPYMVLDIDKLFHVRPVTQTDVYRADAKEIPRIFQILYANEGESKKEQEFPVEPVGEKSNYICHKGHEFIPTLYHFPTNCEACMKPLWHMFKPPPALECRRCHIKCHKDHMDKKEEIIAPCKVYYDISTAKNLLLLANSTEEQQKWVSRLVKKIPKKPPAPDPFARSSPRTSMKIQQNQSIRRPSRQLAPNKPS
# [15] = biological target: RAF proto-oncogene serine/threonine-protein kinase (Homo sapiens) (UniProt P04049); assay: Inhibition of […] phosphorylation in human U937 cells 1 to 10 uM after 1 hr by Western blot analysis; format: cell-based; conditions: U-937
# Summary of the method: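 U937 cells at 5 × 10^5/mL were exposed to compound for 1 h, then sonicated in SDS/DTT sample buffer with protease inhibitors plus 1 mM orthovanadate and pyrophosphate, and boiled 5 min. Blots were blocked in 5% milk, probed with primary antibody overnight at 4 °C and 1:2000 HRP secondary, and read by chemiluminescence. α-Tubulin reprobe served as loading control. Blots shown represent one of three experiments.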
# U-937 [16] = assay: Induction of apoptosis in human U937 cells assessed as necrotic cells at 10 uM after 6 hrs by annexinV-propidium iodide staining-based flow cytometric analysis (reference value: 1.2%); format: functional
# DU-145 [17] = assay: Induction of apoptosis in human DU145 cells assessed as early apoptotic cells at 20 uM after 24 hrs by annexinV-propidium iodide staining-based flow cytometric analysis (reference value: 3.8%); format: functional
# U-937 [18] = assay: Inhibition of PI3K-mediated Akt phosphorylation in human U937 cells at 3 uM after 1 hr by Western blot analysis; format: cell-based
# [19] = biological target: 5'-AMP-activated protein kinase catalytic subunit alpha-2 (Homo sapiens) (UniProt P54646); assay: Inhibition of AMPK at 10 uM
# 5'-AMP-activated protein kinase catalytic subunit alpha-2 (Homo sapiens), sequence (P54646 whole entry, looked up): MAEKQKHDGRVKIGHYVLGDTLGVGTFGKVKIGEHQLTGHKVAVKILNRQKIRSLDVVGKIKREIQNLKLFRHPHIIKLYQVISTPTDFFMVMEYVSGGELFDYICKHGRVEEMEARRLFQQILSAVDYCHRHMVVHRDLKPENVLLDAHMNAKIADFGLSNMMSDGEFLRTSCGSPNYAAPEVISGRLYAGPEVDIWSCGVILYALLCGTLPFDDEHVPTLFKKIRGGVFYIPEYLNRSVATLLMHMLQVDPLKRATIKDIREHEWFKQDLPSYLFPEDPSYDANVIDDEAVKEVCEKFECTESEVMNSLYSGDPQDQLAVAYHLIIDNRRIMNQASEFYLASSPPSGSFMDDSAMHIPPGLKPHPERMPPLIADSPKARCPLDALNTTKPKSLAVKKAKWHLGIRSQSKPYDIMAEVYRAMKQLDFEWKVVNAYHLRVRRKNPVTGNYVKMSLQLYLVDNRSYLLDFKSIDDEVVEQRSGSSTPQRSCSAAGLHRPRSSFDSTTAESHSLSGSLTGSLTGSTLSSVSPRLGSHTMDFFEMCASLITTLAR
# [20] = biological target: RAF proto-oncogene serine/threonine-protein kinase (Homo sapiens) (UniProt P04049); assay: Inhibition of raf-mediated ERK phosphorylation in human U937 cells at 3 uM after 1 hr by Western blot analysis; format: cell-based; conditions: U-937
# Summary of the method: (§2)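 Cells in RPMI 1640 with 10% heat-inactivated FBS, 37 °C, 5% CO2; treated in growing medium (DU145 24 h; U937 1 h at 5 × 10⁵/mL). Lysed by sonication in SDS sample buffer with protease inhibitors plus 1 mM orthovanadate and pyrophosphate, boiled 5 min. Blots blocked in 5% milk, primary antibodies 1:1000 overnight at 4 °C, HRP secondary 1:2000, chemiluminescence; α-tubulin loading control.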
# U-937 [21] = assay: Induction of apoptosis in human U937 cells assessed as necrotic cells at 10 uM after 3 hrs by annexinV-propidium iodide staining-based flow cytometric analysis (reference value: 2.3%); format: functional
# [22] = biological target: RAF proto-oncogene serine/threonine-protein kinase (Homo sapiens) (UniProt P04049); assay: Inhibition of raf-mediated MEK phosphorylation in human U937 cells at 3 uM after 1 hr by Western blot analysis; format: cell-based; conditions: U-937; summary of the method: as §2
# [23] = biological target: Serine/threonine-protein kinase Chk1 (Homo sapiens) (UniProt O14757); assay: Inhibition of CHK1 at 10 uM
# [24] = biological target: MAP/microtubule affinity-regulating kinase 3 (Homo sapiens) (UniProt P27448); assay: Inhibition of c-TAK1 at 10 uM
# [25] = biological target: Insulin-like growth factor 1 receptor (Homo sapiens) (UniProt P08069); assay: Inhibition of IGF1R at 10 uM
# Insulin-like growth factor 1 receptor (Homo sapiens), sequence (P08069 31-736 limits assumed): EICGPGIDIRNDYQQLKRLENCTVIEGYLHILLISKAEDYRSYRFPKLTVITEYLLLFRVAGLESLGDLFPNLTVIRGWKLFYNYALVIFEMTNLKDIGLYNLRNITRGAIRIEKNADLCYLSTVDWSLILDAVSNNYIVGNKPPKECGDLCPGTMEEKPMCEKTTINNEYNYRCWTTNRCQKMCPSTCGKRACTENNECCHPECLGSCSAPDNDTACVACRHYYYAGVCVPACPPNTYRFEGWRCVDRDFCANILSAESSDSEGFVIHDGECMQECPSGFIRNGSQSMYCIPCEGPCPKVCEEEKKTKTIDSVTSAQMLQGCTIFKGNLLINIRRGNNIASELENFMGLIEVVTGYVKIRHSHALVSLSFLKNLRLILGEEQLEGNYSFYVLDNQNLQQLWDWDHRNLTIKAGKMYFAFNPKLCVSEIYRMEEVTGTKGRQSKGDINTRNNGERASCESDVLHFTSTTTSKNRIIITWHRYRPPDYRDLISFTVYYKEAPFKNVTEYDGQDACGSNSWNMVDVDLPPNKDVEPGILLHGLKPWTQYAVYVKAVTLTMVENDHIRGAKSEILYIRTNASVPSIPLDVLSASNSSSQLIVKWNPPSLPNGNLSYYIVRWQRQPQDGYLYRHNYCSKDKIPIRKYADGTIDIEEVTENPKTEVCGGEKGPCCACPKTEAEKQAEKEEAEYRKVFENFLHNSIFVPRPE
# Insulin-like growth factor 1 receptor (Homo sapiens), sequence (P08069 741-1367 limits assumed): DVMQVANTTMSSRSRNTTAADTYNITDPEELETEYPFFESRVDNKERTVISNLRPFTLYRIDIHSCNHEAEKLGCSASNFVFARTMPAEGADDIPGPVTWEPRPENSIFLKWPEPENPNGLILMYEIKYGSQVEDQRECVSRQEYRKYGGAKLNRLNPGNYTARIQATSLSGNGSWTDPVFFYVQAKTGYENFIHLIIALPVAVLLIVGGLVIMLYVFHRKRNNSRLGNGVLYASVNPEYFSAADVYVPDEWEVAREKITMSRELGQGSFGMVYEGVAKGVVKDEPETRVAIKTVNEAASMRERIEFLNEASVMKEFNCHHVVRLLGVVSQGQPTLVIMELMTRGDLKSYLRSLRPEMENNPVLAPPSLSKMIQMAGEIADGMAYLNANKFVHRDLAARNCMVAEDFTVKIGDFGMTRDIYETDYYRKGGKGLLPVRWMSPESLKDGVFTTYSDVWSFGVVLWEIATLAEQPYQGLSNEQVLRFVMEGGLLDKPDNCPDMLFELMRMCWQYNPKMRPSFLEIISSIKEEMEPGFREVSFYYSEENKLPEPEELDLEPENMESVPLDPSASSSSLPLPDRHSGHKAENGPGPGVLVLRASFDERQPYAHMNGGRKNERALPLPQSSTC
# U-937 [26] = assay: Induction of apoptosis in human U937 cells assessed as early apoptotic cells at 10 uM after 6 hrs by annexinV-propidium iodide staining-based flow cytometric analysis (reference value: 4.6%); format: functional
# [27] = biological target: Calcium/calmodulin-dependent protein kinase type II subunit beta (Homo sapiens) (UniProt Q13554); assay: Inhibition of CAMK2 at 10 uM
# [28] = biological target: Serine/threonine-protein kinase MARK1 (Homo sapiens) (UniProt Q9P0L2); assay: Inhibition of MARK1 at 10 uM
# [29] = biological target: Serine/threonine-protein kinase PAK 2 (Homo sapiens) (UniProt Q13177); assay: Inhibition of PAK2 at 10 uM
# U-937 [30] = assay: Induction of apoptosis in human U937 cells assessed as early apoptotic cells at 3 uM after 6 hrs by annexinV-propidium iodide staining-based flow cytometric analysis (reference value: 4.6%); format: functional
# M12 = assay: Growth inhibition of human M12 cells after 24 hrs by MTS assay; format: functional, cell-based
# Summary of the method: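 Cells in RPMI 1640 with 10% heat-inactivated FBS, seeded 2 × 10⁴ cells/well and exposed 24 h. MTS reagent added, then 1 h further incubation at 37 °C, 5% CO₂. Formazan absorbance read at 490 nm. Viability expressed as percentage of untreated controls.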
# [31] = biological target: Tyrosine-protein kinase ABL1 (Homo sapiens) (UniProt P00519); assay: Inhibition of ABL at 10 uM
# [32] = Induction of apoptosis in human M12 cells assessed as late apoptotic cells at 20 uM after 24 hrs by annexinV-propidium iodide staining-based flow cytometric analysis (reference value: 4.7%); format: functional
# U-937 [33] = assay: Cell cycle arrest in human U937 cells assessed as sub-diploid apoptotic fraction at 15 uM after 24 hrs by propidium iodide staining-based flow cytometric analysis; format: functional; summary of the method: as §1
# RAF proto-oncogene serine/threonine-protein kinase (Homo sapiens), sequence (P04049 whole entry): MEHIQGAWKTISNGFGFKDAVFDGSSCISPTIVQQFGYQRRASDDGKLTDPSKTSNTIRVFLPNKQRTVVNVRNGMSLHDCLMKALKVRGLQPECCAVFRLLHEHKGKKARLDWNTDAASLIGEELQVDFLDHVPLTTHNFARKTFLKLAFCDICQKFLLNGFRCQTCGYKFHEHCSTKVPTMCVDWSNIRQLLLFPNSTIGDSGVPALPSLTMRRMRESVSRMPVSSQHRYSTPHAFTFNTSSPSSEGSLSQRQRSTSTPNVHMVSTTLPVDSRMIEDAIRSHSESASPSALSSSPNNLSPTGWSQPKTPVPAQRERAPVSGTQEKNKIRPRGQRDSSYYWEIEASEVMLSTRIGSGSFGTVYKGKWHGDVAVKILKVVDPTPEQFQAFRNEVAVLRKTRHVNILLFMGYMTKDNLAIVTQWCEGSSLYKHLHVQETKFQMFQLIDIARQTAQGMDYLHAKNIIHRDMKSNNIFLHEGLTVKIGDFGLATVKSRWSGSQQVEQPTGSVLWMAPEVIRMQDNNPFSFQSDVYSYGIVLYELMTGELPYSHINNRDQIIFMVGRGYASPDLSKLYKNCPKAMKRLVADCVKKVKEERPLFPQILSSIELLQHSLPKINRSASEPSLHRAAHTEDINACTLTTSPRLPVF
smiles,measurement,setting,value
NCCN1C(=O)S/C(=C\CCC2CCCCC2)C1=O,GI50,[1],1400 nM
same,inhibition,[2],-1%
same,inhibition,[3],-2%
same,viability at 20 µM,DU-145 [4],65.5%
same,inhibition,[5],-4%
same,Activity,U-937 [6],11%
same,Activity,U-937 [7],23.6%
same,viability at 10 µM,U-937 [8],62.8%
same,inhibition,[9],3%
same,Activity,U-937 [10],40.9%
same,inhibition,[11],-1%
same,inhibition,[12],3%
same,Activity,U-937 [13],1.9%
same,inhibition,[14],-1%
same,inhibition,[15],Active
same,Activity,U-937 [16],1.4%
same,Activity,DU-145 [17],8.3%
same,inhibition,U-937 [18],Active
same,inhibition,[19],76%
same,inhibition,[20],Active
same,Activity,U-937 [21],2.4%
same,inhibition,[22],Active
same,inhibition,[23],11%
same,inhibition,[24],6%
same,inhibition,[25],-5%
same,Activity,U-937 [26],14.2%
same,inhibition,[27],60%
same,inhibition,[28],0%
same,inhibition,[29],10%
same,Activity,U-937 [30],3.8%
same,growth inhibition (GI),M12,Active
same,inhibition,[31],6%
same,Activity,[32],60.5%
same,Activity,U-937 [33],64.3%

# Reference: ChEMBL document CHEMBL1926538, “3,5-Disubstituted-thiazolidine-2,4-dione analogs as anticancer agents: design, synthesis and biological characterization” (Eur J Med Chem, 2012)
